Screening data: PubChem BioAssay, several laboratories
CRFBP-R2 block: antagonists of CRF-BP/CRF-R2 complex, primary screen, cell-based, HEK293, calcium dye fluorescence, uHTS; CRF-induced calcium fluorescence; inhibition, % at 11.8 µM; actives 0.59% (n = 350,000);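 active = inhibition of the ligand-induced calcium signal above about 50% at the single tested concentration, limit read from the data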
DDE Tn7 FP inh: inhibitors of Tn7 peptide binding to fibrin DD(E), primary screen, biochemical, fluorescence polarization, human fibrin, Tn7 probe | Fibrinogen beta chain (Homo sapiens), P02675 | FP displacement of FITC-Tn7 peptide from fibrin DD(E); 0% = median of compound wells per plate | inhibition, % at 8.3 µM | actives 0.13% (n = 370,000) | AID 720508, 2013;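 active = inhibition above the mean of compounds falling within the control limits plus 3 SD of them, cut at about 14% in these data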;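 note: 0% = plate median of compound wells and 100% = 10 µM Aha-Tn7 peptide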
Target sequence (P02675 whole entry, looked up): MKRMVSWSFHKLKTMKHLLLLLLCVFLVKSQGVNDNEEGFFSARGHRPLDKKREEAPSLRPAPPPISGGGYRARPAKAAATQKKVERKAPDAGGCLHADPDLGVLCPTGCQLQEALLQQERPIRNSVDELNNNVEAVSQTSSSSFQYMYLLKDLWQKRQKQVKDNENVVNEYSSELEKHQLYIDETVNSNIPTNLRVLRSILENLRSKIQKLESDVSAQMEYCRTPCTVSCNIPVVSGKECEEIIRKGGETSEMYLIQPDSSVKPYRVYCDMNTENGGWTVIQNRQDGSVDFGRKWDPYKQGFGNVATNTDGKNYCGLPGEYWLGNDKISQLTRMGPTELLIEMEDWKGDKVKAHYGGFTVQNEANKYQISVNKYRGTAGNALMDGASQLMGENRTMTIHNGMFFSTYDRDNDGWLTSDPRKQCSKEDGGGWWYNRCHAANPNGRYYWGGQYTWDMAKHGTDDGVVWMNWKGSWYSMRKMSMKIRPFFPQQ
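Assay system: human fibrin DD(E) protein / Input: 2 µM fibrin DD(E) / Benchmarks: high control of 10 µM Aha-Tn7 peptide / Measured by: fluorescence polarization of the labelled Tn7 tracer / Medium: Tris buffer with calcium and detergent, pH 7.8 / Timing: 10 min compound pre-incubation, 3 h probe incubation at room temperature / Repeats: one replicate per compound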
CRFBP-R2 agonist: agonists of CRF-BP/CRF-R2 complex, primary screen, cell-based, HEK293, calcium dye fluorescence, uHTS; activation, % at 13.2 µM; calcium dye fluorescence (FLIPR); percent of saturating CRF peptide response; AID 588473, 2011; CRF-binding protein / CRF receptor 2 complex (human); actives 0.46% (n = 350,000);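 active = activation of at least 50%, plus an integration ratio under a set limit after plate pattern correction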;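 note: plate controls were neutral control wells without compound for no effect and CRF at EC100 for full effect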
Tn6 DDE FP: inhibitors of Tn6 peptide binding to fibrin DD(E), primary screen, biochemical, fluorescence polarization, human fibrin, Tn6 probe. Fibrinogen beta chain (Homo sapiens), P02675. Fibrin DD(E) TRITC-Tn6 fluorescence polarization displacement. inhibition, % at 8.3 µM. actives 0.21% (n = 370,000). AID 720509, 2013;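 active = inhibition above a per-campaign cutoff: mean of compounds within control limits plus 3 SD, cut at about 15% in these data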;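 note: 0% = median of all compound wells on the plate and 100% = blocking peptide control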
Numbers without * were called inactive; nt = not tested or not shown; + = active, no number. Rows were chosen to be rich in hits. Some 1.2% of all compounds tested hit in one or more screens of this group.

SMILES | CRFBP-R2 block | DDE Tn7 FP inh | CRFBP-R2 agonist | Tn6 DDE FP
Cc1ccc(S(=O)(=O)C[C@@H]2OC[C@H](C(C)C)N2S(=O)(=O)c2ccc(C)cc2)cc1 | nt | -1 | nt | 4
Cc1ccc2c(c1)c(/C=C/c1cc[n+](C)cc1)c(C)n2C | -73 | -87 | 53* | -2
CC(C)(CNC(=O)c1ccc(Br)o1)CNC(=O)c1ccc(Br)o1 | 76* | -10 | -1 | 5
CCNC(=O)C1CCCN(C(=O)c2cccs2)CC1 (stereo not drawn) | nt | -2 | nt | 2
CN(CCOC(=O)C1c2ccccc2Oc2ccccc21)C(C)(C)C | 50* | nt | 0 | nt
CCn1c2ccccc2c2cc(C=NNC(=O)c3cc(-c4ccc(OC)cc4)n[nH]3)ccc21 | nt | 11 | nt | 10
Cc1nn(C)c(C(=O)N/N=C/c2cccc(Oc3ccccc3)c2)c1Br | -54 | 3 | 58* | 3
COC(=O)C1CN(Cc2ccccc2)CCS(=O)(=O)N1Cc1cn(Cc2cccc(Cl)c2)nn1 (stereo not drawn) | nt | -3 | nt | -5
CC(C)(C)C(=O)N1CCC2CC1c1cc(Cl)ccc12 (stereo not drawn) | 20 | 2 | 1 | 4
CCN(CC)c1ccc2cc(-c3nnc(-c4ccccc4)o3)c(=O)oc2c1 | -155 | -7 | 192* | -1
O=C(OC12CCCN(C1)/C(=C/c1cccc(Cl)c1)C2)c1ccco1 (stereo not drawn) | nt | -3 | nt | 1
Oc1ccc2c(c1)OCC1(O)Cc3cc(O)c(O)cc3C21 (stereo not drawn) | -25 | 28* | 35 | +
CCN(C(=O)CN1CCCC(C)C1)c1c(N)n(Cc2ccccc2)c(=O)[nH]c1=O (stereo not drawn) | 4 | 10 | -2 | 3
Oc1ccc(O)c(Cc2nc3ccccc3s2)c1 | 53* | 8 | 0 | 4
O=C1OC(c2ccccc2)(c2ccc3cc(O)ccc3c2)c2ccccc21 (stereo not drawn) | 5 | -8 | 1 | -2
NC(=O)CSc1nnc(-c2ccc(S(=O)(=O)N3CCCCC3)cc2)n1-c1ccccc1 | -63 | -5 | 37 | -3
O=C(COC(=O)CSc1nnc(-c2ccc(Cl)cc2)o1)Nc1cc(Cl)ccc1Cl | 40 | 3 | 4 | 0
O=c1cc(C(F)(F)F)[nH]c2ccc(OC(F)(F)F)cc12 | 69* | -1 | 50 | -6
Cc1ccccc1NC(=O)Cc1nc(COC(=O)c2cc([N+](=O)[O-])ccc2NCCO)cs1 | 61* | -11 | 2 | -1
CN(CC(=O)Nc1ccccc1Br)C(=O)c1cc2c(s1)CCCCC2 | -4 | -5 | 1 | 0
Cc1cccc(-c2cc(C(=O)NCc3ccccn3)c3ccccc3n2)c1 | 5 | -5 | 0 | 3
CC(C)c1cc(N2CCC(=O)NC2=O)cc(C(=O)O)c1O | 52* | 0 | 0 | 4
CCOC(=O)c1c(C)[nH]c(C)c1C(=O)COC(=O)Cc1ccc(OC)c(OC)c1 | -4 | 0 | -2 | -5
O=[N+]([O-])/C(C(Cl)=C(Cl)Cl)=C(/NC1CC1)Sc1ccccc1 | 56* | 6 | -2 | -1
CN1CC(c2ccccn2)C2(SC(=S)N(Cc3ccccc3)C2=O)C12C(=O)Nc1ccccc12 (stereo not drawn) | -45 | 8 | -1 | -2
SMILES | CRFBP-R2 block | DDE Tn7 FP inh | CRFBP-R2 agonist | Tn6 DDE FP
CCCC[C@@H]1C(=O)N2N=Cc3cc4ccccc4cc3[C@H]2N2N=Cc3cc4ccccc4cc3[C@@H]12 | nt | 8 | nt | -1
CC(=O)Oc1ccc2cc(-c3cccnc3)c(=O)oc2c1 | 79* | 2 | 0 | 6
CC1(C(=O)NC(=S)NNC(=O)c2ccncc2)CCCCC1 | 33 | 3 | 81* | 0
COc1ccc(OC)c(NC(=O)CSc2nnc(CNC(=O)c3ccccc3F)o2)c1 | 5 | -3 | -1 | -3
C=CCN(CC#CC(=C)C)Cc1ccc(OC)cc1OC | nt | -1 | nt | 3
CCOc1ccccc1N(CC(=O)N1CCC(C)CC1)S(=O)(=O)c1ccc(C)cc1 | -8 | 1 | 0 | -4
O=C(COCc1ccccc1)N1CC[C@H]2[C@H](CCCN2Cc2ccc(F)cc2)C1 | nt | 0 | nt | 3
CCOC(=O)c1cc(=O)cc(C(=O)OCC)o1 | 50* | 8 | -2 | 13
COC1=CC(=Cc2c(N)n3nc(CC(=O)N4CCCCC4)sc3nc2=O)C=C(OC)C1=O | -135 | -1 | 173* | -13
O=C(O)CC(C(=O)O)N1C(=O)/C(=C/c2ccc(-c3nc4ccccc4s3)o2)SC1=S (stereo not drawn) | 53* | -2 | 15 | -12
COCC(=O)N(C)[C@H]1C[C@H]2c3cc(N4CCN(C)CC4)ccc3CCN2C(=O)[C@H]1[C@H](C)O | 111* | 1 | -1 | 3
CC(C)CNC(=O)C1C(=O)Nc2ccccc2C(=O)N1C(C)(C)C (stereo not drawn) | nt | 3 | nt | -4
O=c1oc(CCO)cc2ccc(Br)cc12 | 66* | 6 | 0 | -6
CC(C)(C)c1ccc(-c2nnc(SCC(=O)Nc3cccc4ccccc34)n2Cc2ccco2)cc1 | nt | -5 | nt | -3
Cc1ccc(S(=O)(=O)N(CC(=O)NCc2ccco2)Cc2ccccc2F)cc1 | 89* | -3 | -2 | 1
Cc1ccc(CNC(=O)OC(C)(C)C)c(/C=C/S(=O)(=O)NCCc2ccccc2)c1 | nt | -6 | nt | -2
O=C(CSc1n[nH]c(=O)n1-c1ccccc1)N1CCOCC1 | 10 | -2 | 1 | -4
CN(C)c1ccc(C2C=C(c3ccc(Cl)cc3OC(F)F)Nc3ncnn32)cc1 (stereo not drawn) | -63 | -3 | 59* | 7
CC(O)(c1cccc(F)c1)c1nc(-c2ccoc2)cs1 (stereo not drawn) | nt | -1 | nt | 4
CCCn1cc(S(=O)(=O)c2ccccc2)c(=O)c2cc(OCC)ccc21 | 75* | -1 | 1 | 10
O=C(CSCc1ccccc1)Nc1cc([N+](=O)[O-])ccc1F | 85* | 5 | -1 | -2
CC1(C)CC[C@]2(C(=O)O)CC[C@]3(C)C(=CC[C@@H]4[C@@]5(C)CC[C@H](O[C@@H]6O[C@H](C(=O)O)[C@@H](O)[C@H](O[C@@H]7OC[C@H](O)[C@H](O)[C@H]7O)[C@H]6O)C(C)(C)[C@@H]5CC[C@]43C)[C@@H]2C1 | -227 | 8 | 256* | 3
C=CCN1C(=O)/C(=C/c2ccc(O)cc2)S/C1=N/c1nccs1 | -73 | -16 | 65* | -10
COc1ccc2c(c1)c(C(=O)N1CCN(C)CC1)c(C)n2-c1ccccc1 | 0 | -4 | -1 | -5
CC(C)N1Cc2nnn(Cc3ccccc3)c2-c2ccccc2S1(=O)=O | nt | -5 | nt | 3
COc1ccc(N2CCN(C(=S)NCCc3ccccc3)CC2)cc1 | -10 | -6 | -3 | 10
Cc1cc(O)c(C2=Nc3ccccc3SC(c3ccc(Cl)cc3)C2)c(=O)o1 (stereo not drawn) | 84* | 9 | 0 | -3
